What was measured:
[1] = Apparent partition coefficient, log P at pH 7.4 by shake flask method; assay type: physicochemical; conditions: octanol/water; for logD: read-out: LogD7.4
Procedure, shortened: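 Apparent partition between octanol and water, expressed as log of the fraction in the octanol layer (log P_app); direct shake-flask method in Tris buffer, pH 7.4.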

[2] = tested on: Rattus norvegicus; test: Iron-clearing efficiency in non-iron-overloaded Sprague-Dawley rat at 300 umol/kg, po after 24 hrs relative to control; assay type: functional
Procedure, shortened: (§1)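 Non-iron-overloaded, bile duct-cannulated male Sprague-Dawley rats (400-450 g) got a single 300 µmol/kg dose by oral gavage, as the monosodium salt in distilled water. Bile was collected at 3 h intervals for 24 h and urine at 24 h, with iron by atomic absorption. ICE = treated minus control iron excretion, divided by theoretical output (2:1 complex), as %. n = 3-8; mean ± SEM.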

[3] = tested on: Rattus norvegicus; test: Iron-clearing efficiency in non-iron-overloaded Sprague-Dawley rat assessed as bile iron excretion at 300 umol/kg, po relative to control; assay type: functional; procedure, shortened: as §1
[4] = tested on: Rattus norvegicus; test: Iron-clearing efficiency in non-iron-overloaded Sprague-Dawley rat assessed as urine iron excretion at 300 umol/kg, po relative to control; assay type: functional; procedure, shortened: as §1
[5] = tested on: Sapajus apella; test: Iron-clearing efficiency in iron-overloaded Cebus apella at 150 umol/kg, po relative to control; assay type: functional
Procedure, shortened: (§2)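 Iron-overloaded Cebus apella were dosed once by oral gavage with the monosodium salt (free acid plus 1 equiv NaOH in distilled water; one ligand in 40% Cremophor RH-40/water). Feces and urine were collected at 24 h intervals from 4 d pre-drug to 5 d post-drug, and iron was read by flame AAS. ICE = 2-day post-drug iron minus mean 4-day baseline, divided by theoretical output (2:1 complex), as %. Mean ± SEM.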

[6] = tested on: Sapajus apella; test: Iron-clearing efficiency in iron-overloaded Cebus apella assessed as bile iron excretion at 150 umol/kg, po relative to control; assay type: functional
[7] = tested on: Sapajus apella; test: Iron-clearing efficiency in iron-overloaded Cebus apella assessed as urine iron excretion at 150 umol/kg, po relative to control; assay type: functional; procedure, shortened: as §2
[8] = tested on: Rattus norvegicus; test: Nephrotoxicity in non-iron-overloaded Sprague-Dawley rat at 300 umol/kg, po; assay type: toxicity, organism-based; conditions: in vivo
Procedure, shortened: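 Male Sprague-Dawley rats (400-450 g), not iron-overloaded, bile duct-cannulated, each given a single 300 µmol/kg oral gavage dose.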

Row | Compound | LogD7.4 [1] | Activity [2] | Activity [3] | Activity [4] | Activity [5] | Activity [6] | Activity [7] | logD [1] | Activity [8]
1 | CCCCCCCCOc1ccc(O)c(C2=N[C@@](C)(C(=O)[O-])CS2)c1.[Na+] | 1.56 | 4% | 97% | 3% |  |  |  |  | 
2 | C[C@]1(C(=O)[O-])CSC(c2ccc(O)cc2O)=N1.[Na+] [DEFERITRIN SODIUM] |  | 1.1% | 100% | 0% | 16.8% | 88% | 12% |  | 
3 | CCOc1ccc(C2=N[C@@](C)(C(=O)[O-])CS2)c(O)c1.[Na+] | -0.04 | 18% | 100% | 0% |  |  |  |  | 
4 | COc1ccc(C2=N[C@@](C)(C(=O)[O-])CS2)c(O)c1.[Na+] |  | 6.6% | 98% | 2% | 24.4% | 91% | 9% |  | 
5 | COc1ccc(O)c(C2=N[C@@](C)(C(=O)[O-])CS2)c1.[Na+] |  | 6.3% | 95% | 5% | 18.9% | 94% | 6% | -0.61 | 
6 | COCCOCCOCCOc1ccc(C2=N[C@@](C)(C(=O)[O-])CS2)c(O)c1.[Na+] |  | 5.5% | 90% | 10% | 25.4% | 96% | 4% |  | 
7 | CCCCCCCCOc1cc(O)c(C2=N[C@@](C)(C(=O)[O-])CS2)cc1OCCCCCCCC.[Na+] | 2.05 | <0.5% |  |  |  |  |  |  | 
8 | CCCCOc1ccc(C2=N[C@@](C)(C(=O)[O-])CS2)c(O)c1.[Na+] | 1.02 | 13.1% | 98% | 2% |  |  |  |  | Toxic
9 | CCCCCCCCOc1ccc(C2=N[C@@](C)(C(=O)[O-])CS2)c(O)c1.[Na+] | 1.53 | 6.4% | 94% | 6% |  |  |  |  | 
10 | C[C@]1(C(=O)[O-])CSC(c2cc(O)ccc2O)=N1.[Na+] |  | 1% | 99% | 1% | 12.6% | 88% | 12% | -1.14 | 
11 | CCCCOc1ccc(O)c(C2=N[C@@](C)(C(=O)[O-])CS2)c1.[Na+] | 0.94 | 21% | 99% | 1% |  |  |  |  | Toxic

Reference: ChEMBL document CHEMBL1140112, “Desferrithiocin analogues and nephrotoxicity” (J Med Chem, 2008)
